Results taken from ChEMBL document CHEMBL5335790, “Design, synthesis and biological evaluation of novel 2,4-thiazolidinedione derivatives able to target the human BAG3 protein” (Eur J Med Chem, 2023).
The source made the active and inactive calls. No cut-off for these calls is given here.

Biological target: T1, BAG family molecular chaperone regulator 3 (Homo sapiens, UniProt O95817)
Assay: Binding affinity to CM4 sensorchip immobilized C-terminal His tagged human BAG3 transfected in HEK293T cells at 50 uM by SPR analysis
Outline: (§1)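 SPR screen on BAG3-His amine-coupled to a CM4 chip at 60 µg/mL in pH 2.8 acetate. Compound at 50 µM in PBS with 5% DMSO and 0.05% P20 was injected for 90 s at 30 µL/min, then washed. Chip regenerated with 10 mM glycine pH 3. Bound RU read at equilibrium against a void flow cell; 3–10 repeats, mean ± SEM.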

T1 sequence (O95817 whole entry): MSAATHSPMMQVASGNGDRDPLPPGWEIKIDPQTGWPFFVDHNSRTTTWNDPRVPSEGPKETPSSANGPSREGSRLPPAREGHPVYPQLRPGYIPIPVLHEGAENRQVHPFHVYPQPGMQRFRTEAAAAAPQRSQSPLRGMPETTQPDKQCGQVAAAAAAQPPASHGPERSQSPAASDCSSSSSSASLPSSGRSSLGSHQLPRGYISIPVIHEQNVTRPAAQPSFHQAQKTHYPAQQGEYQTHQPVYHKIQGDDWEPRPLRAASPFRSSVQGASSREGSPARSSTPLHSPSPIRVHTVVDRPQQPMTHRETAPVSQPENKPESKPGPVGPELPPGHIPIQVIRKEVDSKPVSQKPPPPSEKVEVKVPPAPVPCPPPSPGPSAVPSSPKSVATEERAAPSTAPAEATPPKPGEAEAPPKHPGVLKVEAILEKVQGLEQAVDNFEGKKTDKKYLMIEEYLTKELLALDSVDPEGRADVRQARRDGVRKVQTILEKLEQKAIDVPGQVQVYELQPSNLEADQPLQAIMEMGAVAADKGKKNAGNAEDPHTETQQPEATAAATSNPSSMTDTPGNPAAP

| Structure (SMILES) | Activity |
| --- | --- |
| CCOC(=O)C(C)N1C(=O)S/C(=C\c2ccc(O)c(Cl)c2)C1=O (racemic) | inactive |
| CC(C(=O)N1CC2(COC2)C1)N1C(=O)S/C(=C\c2ccc(O)c(O)c2)C1=O (racemic) | inactive |
| CCOC(=O)C(C)N1C(=O)S/C(=C\c2ccc(F)c(O)c2)C1=O (racemic) | inactive |
| CCOC(=O)C(C)N1C(=O)N/C(=C\c2ccc(O)c(O)c2)C1=O (racemic) | inactive |
| CC(C(=O)N1CCOCC1)N1C(=O)S/C(=C\c2ccc(O)c(O)c2)C1=O (racemic) | inactive |

Tested on: A549
Assay: Antiproliferative activity against human A549 cells assessed as cell growth inhibition incubated for 72 hrs by resazurin dye based analysis
Type: functional
Outline: (§2)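 Cells seeded at 2000/well, treated 24 h later with compounds in a 6-point 2-fold dose series, duplicate wells, two independent experiments. After 72 h, resazurin was added at 44 µM final for 3 h at 37 °C and fluorescence was read at 590 nm. Viability was normalized to 1 µM bortezomib (positive) and 0.5% DMSO (negative) controls. GI50 is the mean ± SEM of dose-response curves.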

| Structure (SMILES) | GI50 [µM] |
| --- | --- |
| O=C(CN1C(=O)S/C(=C\c2ccc(O)c(O)c2)C1=O)N1CCOCC1 | 49.4 |
| CCOC(=O)Cc1csc(Oc2ccc(O)cc2)n1 | > 100 |
| O=C1OCCC1N1C(=O)S/C(=C\c2ccc(O)c(O)c2)C1=O (stereo not drawn) | 50.2 |
| CCOC(=O)C(C)N1C(=O)S/C(=C\c2ccc(Cl)c(O)c2)C1=O (racemic) | > 100 |
| CCOC(=O)C(CC)N1C(=O)S/C(=C\c2ccc(O)c(O)c2)C1=O (racemic) | 29.3 |
| CC(C(=O)N1CCOCC1)N1C(=O)S/C(=C\c2ccc(N3CCCC3)cc2)C1=O (racemic) | 69 |
| CCOC(=O)C(C1CC1)N1C(=O)S/C(=C\c2ccc(O)c(O)c2)C1=O (racemic) | 28.1 |
| CC(C(=O)N1CCC2(CC1)OCCO2)N1C(=O)S/C(=C\c2ccc(O)c(O)c2)C1=O (racemic) | 44.1 |
| CCOC(=O)C(C)N1C(=O)S/C(=C\c2ccc(O)c(Cl)c2)C1=O (racemic) | 49.4 |
| CCOC(=O)C(c1ccccc1)N1C(=O)S/C(=C\c2ccc(O)c(O)c2)C1=O (racemic) | 33.3 |
| CC(C(=O)N1CCCCC1)N1C(=O)S/C(=C\c2ccc(O)c(O)c2)C1=O (racemic) | 29.4 |
| CCOC(=O)C(C)N1C(=O)S/C(=C\c2ccc3cn[nH]c3c2)C1=O (racemic) | 57.5 |
| CC(C(=O)N1CC2(COC2)C1)N1C(=O)S/C(=C\c2ccc(O)c(O)c2)C1=O (racemic) | > 100 |
| CCOC(=O)C(C)N1C(=O)S/C(=C\c2ccc(O)c(O)c2)C1=O (racemic) | 32.5 |
| CCOC(=O)C(C)N1C(=O)S/C(=C\c2ccc3[nH]ncc3c2)C1=O (racemic) | 68 |
| CCOC(=O)C(C)N1C(=O)S/C(=C\c2ccc3[nH]cnc3c2)C1=O (racemic) | > 100 |
| CCOC(=O)C(C)N1C(=O)S/C(=C\c2ccc(F)c(O)c2)C1=O (racemic) | > 100 |
| CCOC(=O)C(C)N1C(=O)N/C(=C\c2ccc(O)c(O)c2)C1=O (racemic) | 54.1 |
| CC(C(=O)N1CCOCC1)N1C(=O)S/C(=C\c2ccc(N3CCOCC3)cc2)C1=O (racemic) | > 100 |
| CC(C(=O)N1CCOCC1)N1C(=O)S/C(=C\c2ccc(O)c(O)c2)C1=O (racemic) | 47.9 |
| CCOC(=O)C(C)N1C(=O)S/C(=C\c2cc(Cl)c(O)c(Cl)c2)C1=O (racemic) | 72.5 |
| CCOC(=O)C(C)N1C(=O)S/C(=C\c2ccc(NS(C)(=O)=O)cc2)C1=O (racemic) | > 100 |

Biological target: T1, BAG family molecular chaperone regulator 3
Assay: Binding affinity to CM4 sensorchip immobilized glycosylated C-terminal His tagged human BAG3 transfected in HEK293T cells assessed as dissociation constant by SPR analysis
Outline: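 SPR single-cycle kinetics on CM4-immobilized HEK-293T-expressed BAG3-His. Increasing compound concentrations in PBS with 5% DMSO and 0.05% P20 were injected at 30 µL/min without regeneration between injections, with blank subtraction. Kd from steady-state analysis, reported as mean ± SEM and compared by Student t-test.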

| Structure (SMILES) | Kd [µM] |
| --- | --- |
| O=C(CN1C(=O)S/C(=C\c2ccc(O)c(O)c2)C1=O)N1CCOCC1 | 152 |
| CCOC(=O)C(C1CC1)N1C(=O)S/C(=C\c2ccc(O)c(O)c2)C1=O (racemic) | 204 |
| CCOC(=O)C(c1ccccc1)N1C(=O)S/C(=C\c2ccc(O)c(O)c2)C1=O (racemic) | 366 |
| CC(C(=O)N1CCCCC1)N1C(=O)S/C(=C\c2ccc(O)c(O)c2)C1=O (racemic) | 150 |
| CCOC(=O)C(C)N1C(=O)S/C(=C\c2ccc(O)c(O)c2)C1=O (racemic) | 286 |
| CCOC(=O)C(C)N1C(=O)S/C(=C\c2ccc3[nH]cnc3c2)C1=O (racemic) | 198 |

Tested on: HD-MB03
Assay: Antiproliferative activity against human HD-MB03 cells assessed as cell growth inhibition incubated for 72 hrs by resazurin dye based analysis
Type: functional
Outline: as §2

| Structure (SMILES) | GI50 [µM] |
| --- | --- |
| O=C(CN1C(=O)S/C(=C\c2ccc(O)c(O)c2)C1=O)N1CCOCC1 | 33.1 |
| CCOC(=O)Cc1csc(Oc2ccc(O)cc2)n1 | > 100 |
| O=C1OCCC1N1C(=O)S/C(=C\c2ccc(O)c(O)c2)C1=O (stereo not drawn) | 20.7 |
| CCOC(=O)C(C)N1C(=O)S/C(=C\c2ccc(Cl)c(O)c2)C1=O (racemic) | 5.26 |
| CCOC(=O)C(CC)N1C(=O)S/C(=C\c2ccc(O)c(O)c2)C1=O (racemic) | 11.7 |
| CC(C(=O)N1CCOCC1)N1C(=O)S/C(=C\c2ccc(N3CCCC3)cc2)C1=O (racemic) | 7.4 |
| CCOC(=O)C(C1CC1)N1C(=O)S/C(=C\c2ccc(O)c(O)c2)C1=O (racemic) | 15.5 |
| CC(C(=O)N1CCC2(CC1)OCCO2)N1C(=O)S/C(=C\c2ccc(O)c(O)c2)C1=O (racemic) | 31.4 |
| CCOC(=O)C(C)N1C(=O)S/C(=C\c2ccc(O)c(Cl)c2)C1=O (racemic) | 26.5 |
| CCOC(=O)C(c1ccccc1)N1C(=O)S/C(=C\c2ccc(O)c(O)c2)C1=O (racemic) | 17.6 |
| CC(C(=O)N1CCCCC1)N1C(=O)S/C(=C\c2ccc(O)c(O)c2)C1=O (racemic) | 13.9 |
| CCOC(=O)C(C)N1C(=O)S/C(=C\c2ccc3cn[nH]c3c2)C1=O (racemic) | 26.3 |
| CC(C(=O)N1CC2(COC2)C1)N1C(=O)S/C(=C\c2ccc(O)c(O)c2)C1=O (racemic) | > 100 |
| CCOC(=O)C(C)N1C(=O)S/C(=C\c2ccc(O)c(O)c2)C1=O (racemic) | 25.3 |
| CCOC(=O)C(C)N1C(=O)S/C(=C\c2ccc3[nH]ncc3c2)C1=O (racemic) | 28.3 |
| CCOC(=O)C(C)N1C(=O)S/C(=C\c2ccc3[nH]cnc3c2)C1=O (racemic) | 42.5 |
| CCOC(=O)C(C)N1C(=O)S/C(=C\c2ccc(F)c(O)c2)C1=O (racemic) | > 100 |
| CCOC(=O)C(C)N1C(=O)N/C(=C\c2ccc(O)c(O)c2)C1=O (racemic) | 16.9 |
| CC(C(=O)N1CCOCC1)N1C(=O)S/C(=C\c2ccc(N3CCOCC3)cc2)C1=O (racemic) | > 100 |
| CC(C(=O)N1CCOCC1)N1C(=O)S/C(=C\c2ccc(O)c(O)c2)C1=O (racemic) | 48.7 |
| CCOC(=O)C(C)N1C(=O)S/C(=C\c2cc(Cl)c(O)c(Cl)c2)C1=O (racemic) | 45.6 |
| CCOC(=O)C(C)N1C(=O)S/C(=C\c2ccc(NS(C)(=O)=O)cc2)C1=O (racemic) | 17.6 |

Biological target: T1, BAG family molecular chaperone regulator 3
Assay: Binding affinity to CM4 sensorchip immobilized C-terminal His tagged human BAG3 transfected in HEK293T cells assessed as binding capacity at 50 uM by SPR analysis
Outline: as §1

| Structure (SMILES) | Activity [RU] |
| --- | --- |
| O=C(CN1C(=O)S/C(=C\c2ccc(O)c(O)c2)C1=O)N1CCOCC1 | > 5 |
| CCOC(=O)Cc1csc(Oc2ccc(O)cc2)n1 | < 5 |
| O=C1OCCC1N1C(=O)S/C(=C\c2ccc(O)c(O)c2)C1=O (stereo not drawn) | < 5 |
| CCOC(=O)C(C)N1C(=O)S/C(=C\c2ccc(Cl)c(O)c2)C1=O (racemic) | < 5 |
| CCOC(=O)C(CC)N1C(=O)S/C(=C\c2ccc(O)c(O)c2)C1=O (racemic) | > 5 |
| CC(C(=O)N1CCOCC1)N1C(=O)S/C(=C\c2ccc(N3CCCC3)cc2)C1=O (racemic) | < 5 |
| CCOC(=O)C(C1CC1)N1C(=O)S/C(=C\c2ccc(O)c(O)c2)C1=O (racemic) | > 5 |
| CC(C(=O)N1CCC2(CC1)OCCO2)N1C(=O)S/C(=C\c2ccc(O)c(O)c2)C1=O (racemic) | < 5 |
| CCOC(=O)C(c1ccccc1)N1C(=O)S/C(=C\c2ccc(O)c(O)c2)C1=O (racemic) | > 5 |
| CC(C(=O)N1CCCCC1)N1C(=O)S/C(=C\c2ccc(O)c(O)c2)C1=O (racemic) | > 5 |
| CCOC(=O)C(C)N1C(=O)S/C(=C\c2ccc3cn[nH]c3c2)C1=O (racemic) | < 5 |
| CCOC(=O)C(C)N1C(=O)S/C(=C\c2ccc(O)c(O)c2)C1=O (racemic) | > 5 |
| CCOC(=O)C(C)N1C(=O)S/C(=C\c2ccc3[nH]ncc3c2)C1=O (racemic) | < 5 |
| CCOC(=O)C(C)N1C(=O)S/C(=C\c2ccc3[nH]cnc3c2)C1=O (racemic) | > 5 |
| CC(C(=O)N1CCOCC1)N1C(=O)S/C(=C\c2ccc(N3CCOCC3)cc2)C1=O (racemic) | < 5 |
| CCOC(=O)C(C)N1C(=O)S/C(=C\c2cc(Cl)c(O)c(Cl)c2)C1=O (racemic) | < 5 |

Tested on: RS4-11
Assay: Antiproliferative activity against human RS4-11 cells assessed as cell growth inhibition incubated for 72 hrs by resazurin dye based analysis
Type: functional
Outline: as §2

| Structure (SMILES) | GI50 [µM] |
| --- | --- |
| O=C(CN1C(=O)S/C(=C\c2ccc(O)c(O)c2)C1=O)N1CCOCC1 | 24.8 |
| CCOC(=O)Cc1csc(Oc2ccc(O)cc2)n1 | > 100 |
| O=C1OCCC1N1C(=O)S/C(=C\c2ccc(O)c(O)c2)C1=O (stereo not drawn) | 18.1 |
| CCOC(=O)C(C)N1C(=O)S/C(=C\c2ccc(Cl)c(O)c2)C1=O (racemic) | 60.6 |
| CCOC(=O)C(CC)N1C(=O)S/C(=C\c2ccc(O)c(O)c2)C1=O (racemic) | 5.13 |
| CC(C(=O)N1CCOCC1)N1C(=O)S/C(=C\c2ccc(N3CCCC3)cc2)C1=O (racemic) | 5.2 |
| CCOC(=O)C(C1CC1)N1C(=O)S/C(=C\c2ccc(O)c(O)c2)C1=O (racemic) | 6.83 |
| CC(C(=O)N1CCC2(CC1)OCCO2)N1C(=O)S/C(=C\c2ccc(O)c(O)c2)C1=O (racemic) | 13.4 |
| CCOC(=O)C(C)N1C(=O)S/C(=C\c2ccc(O)c(Cl)c2)C1=O (racemic) | 38.1 |
| CCOC(=O)C(c1ccccc1)N1C(=O)S/C(=C\c2ccc(O)c(O)c2)C1=O (racemic) | 9.53 |
| CC(C(=O)N1CCCCC1)N1C(=O)S/C(=C\c2ccc(O)c(O)c2)C1=O (racemic) | 8.6 |
| CCOC(=O)C(C)N1C(=O)S/C(=C\c2ccc3cn[nH]c3c2)C1=O (racemic) | 17.8 |
| CC(C(=O)N1CC2(COC2)C1)N1C(=O)S/C(=C\c2ccc(O)c(O)c2)C1=O (racemic) | > 100 |
| CCOC(=O)C(C)N1C(=O)S/C(=C\c2ccc(O)c(O)c2)C1=O (racemic) | 5.1 |
| CCOC(=O)C(C)N1C(=O)S/C(=C\c2ccc3[nH]ncc3c2)C1=O (racemic) | 50.5 |
| CCOC(=O)C(C)N1C(=O)S/C(=C\c2ccc3[nH]cnc3c2)C1=O (racemic) | > 100 |
| CCOC(=O)C(C)N1C(=O)S/C(=C\c2ccc(F)c(O)c2)C1=O (racemic) | > 100 |
| CCOC(=O)C(C)N1C(=O)N/C(=C\c2ccc(O)c(O)c2)C1=O (racemic) | 11.9 |
| CC(C(=O)N1CCOCC1)N1C(=O)S/C(=C\c2ccc(N3CCOCC3)cc2)C1=O (racemic) | > 100 |
| CC(C(=O)N1CCOCC1)N1C(=O)S/C(=C\c2ccc(O)c(O)c2)C1=O (racemic) | 14.1 |
| CCOC(=O)C(C)N1C(=O)S/C(=C\c2cc(Cl)c(O)c(Cl)c2)C1=O (racemic) | 47.2 |
| CCOC(=O)C(C)N1C(=O)S/C(=C\c2ccc(NS(C)(=O)=O)cc2)C1=O (racemic) | 50.3 |
